Key:
[1] = target: T1, C-C chemokine receptor type 2 (Homo sapiens, UniProt P41597); test: Displacement of [125I]MCP1 from human CCR2 expressed in monocytes; type: cell-based
In short: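 Human CCR2 binding was read as inhibition of 125I-MCP-1 binding to monocyte cells stably transfected with CCR2. The assay was run in the presence of 0.5% BSA, using membranes of these cells.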
Target sequence in this assay (P41597 whole entry): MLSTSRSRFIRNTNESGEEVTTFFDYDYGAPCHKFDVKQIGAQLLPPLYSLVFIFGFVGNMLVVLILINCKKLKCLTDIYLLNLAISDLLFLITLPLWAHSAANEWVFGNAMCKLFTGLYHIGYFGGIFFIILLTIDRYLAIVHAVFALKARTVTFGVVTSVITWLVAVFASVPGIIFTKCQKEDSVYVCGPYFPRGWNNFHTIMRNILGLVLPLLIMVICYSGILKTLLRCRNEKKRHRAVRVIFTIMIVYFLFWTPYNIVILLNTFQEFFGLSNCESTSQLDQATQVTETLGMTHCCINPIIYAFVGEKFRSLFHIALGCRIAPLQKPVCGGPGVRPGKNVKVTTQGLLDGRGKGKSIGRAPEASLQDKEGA

[2] = target: C-C chemokine receptor type 2 (Mus musculus, UniProt P51683); test: Displacement of [125I]MCP1 from mouse CCR2 expressed in monocytes; type: cell-based
[3] = target: T1, C-C chemokine receptor type 2; test: Displacement of [125I]MCP-1 from human CCR2 expressed in monocytes 1 uM; type: cell-based
Target sequence in this assay (P41597 whole entry, looked up): as the sequence (P41597 whole entry) above

[4] = Half life in Sprague-Dawley rat; type: ADME, organism-based; conditions: in vivo
[5] = Half life in Beagle dog; type: ADME, organism-based, Canis lupus familiaris; conditions: in vivo
[6] = target: C-X-C chemokine receptor type 4 (Homo sapiens) (UniProt P61073); test: Inhibition of CXCR4 at 1uM
[7] = target: T2, C-C chemokine receptor type 4 (Homo sapiens) (UniProt P51679); test: Inhibition of CCR4 at 1uM
T2 sequence (whole entry): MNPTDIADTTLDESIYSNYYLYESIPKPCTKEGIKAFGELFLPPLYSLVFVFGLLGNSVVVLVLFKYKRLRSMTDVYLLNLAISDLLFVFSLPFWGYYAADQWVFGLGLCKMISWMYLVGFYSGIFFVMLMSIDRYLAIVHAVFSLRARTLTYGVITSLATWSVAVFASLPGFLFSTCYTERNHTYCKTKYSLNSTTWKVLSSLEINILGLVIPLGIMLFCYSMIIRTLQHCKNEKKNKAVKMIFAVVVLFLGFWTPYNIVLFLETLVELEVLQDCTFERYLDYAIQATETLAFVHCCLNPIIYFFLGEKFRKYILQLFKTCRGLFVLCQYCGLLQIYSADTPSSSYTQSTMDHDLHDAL

[8] = Cmax in Beagle dog; type: ADME, organism-based, Canis lupus familiaris; conditions: in vivo
[9] = Bioavailability in Sprague-Dawley rat; type: ADME, organism-based; conditions: in vivo
[10] = Cmax in Sprague-Dawley rat; type: ADME, organism-based; conditions: in vivo
[11] = target: T3, C-C chemokine receptor type 3 (Homo sapiens) (UniProt P51677); test: Inhibition of CCR3 at 1uM
T3 sequence (whole entry): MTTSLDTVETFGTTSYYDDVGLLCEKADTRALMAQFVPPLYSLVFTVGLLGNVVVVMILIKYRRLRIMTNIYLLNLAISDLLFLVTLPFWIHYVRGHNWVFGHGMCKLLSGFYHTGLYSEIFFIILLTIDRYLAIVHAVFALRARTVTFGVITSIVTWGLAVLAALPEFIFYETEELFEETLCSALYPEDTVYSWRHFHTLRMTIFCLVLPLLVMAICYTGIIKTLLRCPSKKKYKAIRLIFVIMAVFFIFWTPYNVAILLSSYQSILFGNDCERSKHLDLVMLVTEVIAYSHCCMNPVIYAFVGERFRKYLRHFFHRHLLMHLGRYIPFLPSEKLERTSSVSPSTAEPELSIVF

[12] = Clearance in Sprague-Dawley rat; type: ADME, organism-based; conditions: in vivo
[13] = target: C-C chemokine receptor type 5 (Homo sapiens) (UniProt P51681); test: Inhibition of CCR5 at 1uM
[14] = Volume of distribution in Beagle dog; type: ADME, organism-based, Canis lupus familiaris; conditions: in vivo, read-out: Vdss
[15] = Tmax in Sprague-Dawley rat; type: ADME, organism-based; conditions: in vivo
[16] = Clearance in Beagle dog; type: ADME, organism-based, Canis lupus familiaris; conditions: in vivo
[17] = target: Substance-P receptor (Homo sapiens) (UniProt P25103); test: Inhibition of NK1 receptor at 1uM
[18] = Bioavailability in Beagle dog; type: ADME, organism-based, Canis lupus familiaris; conditions: in vivo
[19] = target: T4, C-C chemokine receptor type 1 (Homo sapiens) (UniProt P32246); test: Inhibition of CCR1 at 1uM
T4 sequence (whole entry): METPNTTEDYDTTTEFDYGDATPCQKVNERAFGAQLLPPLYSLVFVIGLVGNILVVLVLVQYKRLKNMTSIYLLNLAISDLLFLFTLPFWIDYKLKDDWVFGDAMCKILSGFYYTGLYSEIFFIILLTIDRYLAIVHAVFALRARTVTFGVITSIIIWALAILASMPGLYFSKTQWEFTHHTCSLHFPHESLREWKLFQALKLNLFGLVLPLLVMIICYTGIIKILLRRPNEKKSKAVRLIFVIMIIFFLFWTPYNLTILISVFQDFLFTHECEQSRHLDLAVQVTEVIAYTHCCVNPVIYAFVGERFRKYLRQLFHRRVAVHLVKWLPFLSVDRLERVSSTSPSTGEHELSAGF

[20] = Volume of distribution in Sprague-Dawley rat; type: ADME, organism-based; conditions: in vivo, read-out: Vdss
[21] = Tmax in Beagle dog; type: ADME, organism-based, Canis lupus familiaris; conditions: in vivo

Chain of C-C chemokine receptor type 2 (Mus musculus, UniProt P51683) (P51683 whole entry): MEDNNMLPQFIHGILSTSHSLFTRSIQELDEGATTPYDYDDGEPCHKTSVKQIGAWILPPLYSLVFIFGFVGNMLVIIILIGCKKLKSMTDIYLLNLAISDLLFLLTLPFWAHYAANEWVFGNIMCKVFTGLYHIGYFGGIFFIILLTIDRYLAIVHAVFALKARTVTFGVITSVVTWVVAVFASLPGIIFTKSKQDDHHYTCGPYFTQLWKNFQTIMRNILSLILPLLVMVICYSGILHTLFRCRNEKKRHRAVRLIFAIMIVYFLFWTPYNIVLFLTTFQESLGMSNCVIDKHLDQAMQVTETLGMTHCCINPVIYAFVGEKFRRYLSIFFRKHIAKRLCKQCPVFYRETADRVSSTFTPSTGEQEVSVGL
Chain of C-X-C chemokine receptor type 4 (Homo sapiens) (P61073 whole entry): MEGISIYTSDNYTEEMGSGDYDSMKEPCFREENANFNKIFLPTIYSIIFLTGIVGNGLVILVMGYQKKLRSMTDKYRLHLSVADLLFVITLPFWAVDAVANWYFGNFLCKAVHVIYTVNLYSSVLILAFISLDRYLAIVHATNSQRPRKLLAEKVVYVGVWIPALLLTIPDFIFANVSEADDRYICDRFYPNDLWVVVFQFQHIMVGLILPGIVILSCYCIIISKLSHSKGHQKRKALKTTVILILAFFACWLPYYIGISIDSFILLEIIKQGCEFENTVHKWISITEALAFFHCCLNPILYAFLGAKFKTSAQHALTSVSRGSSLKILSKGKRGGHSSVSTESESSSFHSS
Chain of C-C chemokine receptor type 5 (Homo sapiens) (P51681 whole entry, looked up): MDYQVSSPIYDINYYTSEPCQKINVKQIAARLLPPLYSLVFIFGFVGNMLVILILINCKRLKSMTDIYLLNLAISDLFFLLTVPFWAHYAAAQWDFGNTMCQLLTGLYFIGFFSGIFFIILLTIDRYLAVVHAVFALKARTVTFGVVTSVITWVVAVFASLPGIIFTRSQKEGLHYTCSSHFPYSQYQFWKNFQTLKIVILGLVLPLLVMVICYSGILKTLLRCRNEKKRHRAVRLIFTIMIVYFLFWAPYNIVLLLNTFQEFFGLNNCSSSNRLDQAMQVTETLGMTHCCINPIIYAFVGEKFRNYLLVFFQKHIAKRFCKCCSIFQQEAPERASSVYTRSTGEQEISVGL
Chain of Substance-P receptor (Homo sapiens) (P25103 whole entry): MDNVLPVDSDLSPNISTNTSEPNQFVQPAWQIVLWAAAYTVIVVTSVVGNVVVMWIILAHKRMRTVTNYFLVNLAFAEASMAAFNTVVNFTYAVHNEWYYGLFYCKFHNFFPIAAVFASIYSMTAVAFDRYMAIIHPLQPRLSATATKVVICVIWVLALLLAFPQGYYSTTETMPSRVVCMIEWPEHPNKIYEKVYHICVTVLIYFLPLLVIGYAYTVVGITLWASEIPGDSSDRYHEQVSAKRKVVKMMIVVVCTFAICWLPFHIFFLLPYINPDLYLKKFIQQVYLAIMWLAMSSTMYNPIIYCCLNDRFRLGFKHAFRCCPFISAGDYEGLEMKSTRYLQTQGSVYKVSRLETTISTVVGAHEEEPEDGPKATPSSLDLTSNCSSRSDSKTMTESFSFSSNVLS

Work on `COC(=O)Nc1nc([C@H](CCN2CCC(c3ccccc3)CC2)C(=O)NCc2cc(C(F)(F)F)cc(C(F)(F)F)c2)cs1` yielded an IC50 [1] of 3.5 nM.
Work on `CC(=O)Nc1nc(C(CCN2CCCCC2)C(=O)NCc2cc(C(F)(F)F)cc(C(F)(F)F)c2)cs1` (centres undefined) yielded an IC50 [1] of 13 nM.
`CNC(=O)Nc1nc([C@@H](CCN2CCC3(C=Cc4ccccc43)CC2)C(=O)NCc2cc(C(F)(F)F)cc(C(F)(F)F)c2)cs1` gave an IC50 [1] of 5.8 nM.
In the case of `CC(=O)Nc1nc(C(CCN2CCN(c3ccccc3C)CC2)C(=O)NCc2cc(C(F)(F)F)cc(C(F)(F)F)c2)cs1` (centres undefined), the IC50 [1] is reported as 14.5 nM.
Work on `CN(C)C(=O)Nc1nc(C(CCN2CCC(c3ccccc3)CC2)C(=O)NCc2cc(C(F)(F)F)cc(C(F)(F)F)c2)cs1` (centres undefined) yielded an IC50 [1] of 2.3 nM.
`CC(=O)Nc1nc([C@H](CCN2CCC(c3ccccc3)CC2)C(=O)NCc2cc(C(F)(F)F)cc(C(F)(F)F)c2)cs1` showed an IC50 [1] of 1.8 nM.
`CC(=O)Nc1nc(C(CCN2CCN(c3ccc(F)cc3)CC2)C(=O)NCc2cc(C(F)(F)F)cc(C(F)(F)F)c2)cs1` (centres undefined) showed an IC50 [1] of 32.7 nM.
`Nc1nc([C@H](CCN2CCC(c3ccccc3)CC2)C(=O)NCc2cc(C(F)(F)F)cc(C(F)(F)F)c2)cs1` gave an IC50 [1] of 13.3 nM.
`C[C@H]1CN(CCC(C(=O)NCc2cc(C(F)(F)F)cc(C(F)(F)F)c2)c2csc(NC(=O)c3ccccc3)n2)CC[C@]12C=Cc1ccccc12` (some centres undefined) gave an IC50 [2] of 952 nM and an IC50 [1] of 17 nM.
`Nc1nc(C(CCN2CCN(c3ccc(F)cc3)CC2)C(=O)NCc2cc(C(F)(F)F)cc(C(F)(F)F)c2)cs1` (centres undefined) gave an inhibition [3] of 70%.
In the case of `N=C(N)Nc1nc(C(CCN2CCC(c3ccccc3)CC2)C(=O)NCc2cc(C(F)(F)F)cc(C(F)(F)F)c2)cs1` (centres undefined), the IC50 [1] is reported as 1.3 nM.
Molecule `CC(=O)Nc1nc(C(CCN2CCC(c3ccccc3)CC2)C(=O)NCc2cc(C(F)(F)F)cc(C(F)(F)F)c2)cs1` (centres undefined) has a half-life [4] of 84 min, a half-life [5] of 137 min and an inhibition [6] of 27%. The inhibition [7] was 86%, the Cmax [8] was 18 nM and the bioavailability [9] was 17%. The IC50 [1] was 5.2 nM, the Cmax [10] was 64 nM and the inhibition [11] was 7%. The clearance [12] was 52.5 mL/min/kg, the inhibition [13] was 44% and the Vd [14] was 4 L/kg. It also gave a Tmax [15] of 2.2 h, a clearance [16] of 21.6 mL/min/kg and an inhibition [17] of 56%. It also gave a bioavailability [18] of 1.6%, an inhibition [19] of 66% and a Vd [20] of 5.3 L/kg. For the same molecule, the Tmax [21] was 30 min.
Molecule `CNC(=O)Nc1nc([C@@H](CCN2CCC(c3ccccc3)CC2)C(=O)NCc2cc(C(F)(F)F)cc(C(F)(F)F)c2)cs1` has an IC50 [1] of 30 nM.
With `CC(C)(C)OC(=O)Nc1nc([C@@H](CCN2CCC(c3ccccc3)CC2)C(=O)NCc2cc(C(F)(F)F)cc(C(F)(F)F)c2)cs1` the IC50 [1] was 13.3 nM.
With `Nc1nc(C(CCN2CCCCC2)C(=O)NCc2cc(C(F)(F)F)cc(C(F)(F)F)c2)cs1` (centres undefined) the inhibition [3] was 75%.
Molecule `CS(=O)(=O)Nc1nc(C(CCN2CCC(c3ccccc3)CC2)C(=O)NCc2cc(C(F)(F)F)cc(C(F)(F)F)c2)cs1` (centres undefined) has an IC50 [1] of 36 nM.
With `Nc1nc(C(CCN2CCC3(C=Cc4ccccc43)CC2)C(=O)NCc2cc(C(F)(F)F)cc(C(F)(F)F)c2)cs1` (centres undefined) the IC50 [1] was 7.3 nM.
Molecule `CC(C)C(=O)Nc1nc(C(CCN2CCC(c3ccccc3)CC2)C(=O)NCc2cc(C(F)(F)F)cc(C(F)(F)F)c2)cs1` (centres undefined) has an IC50 [1] of 7.4 nM.
With `CC(C)(C)C(=O)Nc1nc(C(CCN2CCC(c3ccccc3)CC2)C(=O)NCc2cc(C(F)(F)F)cc(C(F)(F)F)c2)cs1` (centres undefined) the IC50 [1] was 18 nM.
Molecule `CC(C)(C)OC(=O)Nc1nc([C@H](CCN2CCC(c3ccccc3)CC2)C(=O)NCc2cc(C(F)(F)F)cc(C(F)(F)F)c2)cs1` has an IC50 [1] of 14.3 nM.
`C[C@H]1CN(CCC(C(=O)NCc2cc(C(F)(F)F)cc(C(F)(F)F)c2)c2csc(NC(=O)C3Cc4ccccc43)n2)CC[C@]12C=Cc1ccccc12` (some centres undefined) showed an IC50 [2] of 111 nM and an IC50 [1] of 36 nM.
`CC(=O)Nc1nc(C(CCN2CCC3(C=Cc4ccccc43)CC2)C(=O)NCc2cc(C(F)(F)F)cc(C(F)(F)F)c2)cs1` (centres undefined) gave an IC50 [1] of 1.7 nM.
`O=C(Nc1nc(C(CCN2CCC(c3ccccc3)CC2)C(=O)NCc2cc(C(F)(F)F)cc(C(F)(F)F)c2)cs1)C1CC1` (centres undefined) showed an IC50 [1] of 3.9 nM.
Work on `CC(=O)Nc1nc([C@H](CCN2CCC3(C=Cc4ccccc43)CC2)C(=O)NCc2cc(C(F)(F)F)cc(C(F)(F)F)c2)cs1` yielded an IC50 [1] of 1.4 nM.
